# From ChEMBL document CHEMBL1687829, “Evaluation of hepatotoxicity with off-label oral-treatment doses of voriconazole for invasive fungal infections” (Antimicrob Agents Chemother, 2011)
# Tests used:
# Homo sapiens [1] = assay: Hepatotoxicity in patient assessed as five times increase in baseline AST level at 200 mg, po bid for 72 days; format: toxicity, organism-based; conditions: in vivo, 1728 h
# Summary of the method: (§1)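 Retrospective cohort at one hospital, 2006–2008. Patients received ≥7 days of oral voriconazole treatment for possible, probable or proven invasive fungal infection, with baseline and follow-up liver enzymes available; prophylaxis use was excluded. Groups were fixed 200 mg twice daily (n = 25) or weight-based 4 mg/kg twice daily after day 1 (n = 84). Read-out was number (%) of patients with a value >5× baseline or >3× ULN.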
# Homo sapiens [2] = assay: Toxicity in patients assessed as adverse event at 297.3 mg, po bid for 76.1 days; format: organism-based; conditions: in vivo, 1826.4 h
# Summary of the method: (§2)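 Same retrospective cohort (fixed 200 mg twice daily, n = 25, versus weight-based oral dosing, n = 84; ≥7 days of treatment). The outcome was voriconazole discontinuation that the practitioner attributed to an adverse drug event, taken from the medical records. Counts and % per group were compared between groups.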
# Homo sapiens [3] = assay: Hepatotoxicity in patient assessed as three times increase in upper limit of normal […] level at 297.3 mg, po bid for 76.1 days; format: toxicity, organism-based; conditions: in vivo, 1826.4 h; summary of the method: as §1
# Homo sapiens [4] = assay: Hepatotoxicity in patients assessed as five times increase in baseline bilirubin level at 200 mg, po bid for 72 days; format: toxicity, organism-based; conditions: in vivo, 1728 h; summary of the method: as §1
# Homo sapiens [5] = assay: Hepatotoxicity in patients assessed as three times increase in upper limit of normal bilirubin level at 297.3 mg, po bid for 76.1 days; format: toxicity, organism-based; conditions: in vivo, 1826.4 h; summary of the method: as §1
# Homo sapiens [6] = assay: Hepatotoxicity in patients assessed as five times increase in baseline bilirubin level at 297.3 mg, po bid for 76.1 days; format: toxicity, organism-based; conditions: in vivo, 1826.4 h; summary of the method: as §1
# Homo sapiens [7] = assay: Hepatotoxicity in patient assessed as three times increase in upper limit of normal […] level at 200 mg, po bid for 72 days; format: toxicity, organism-based; conditions: in vivo, 1728 h; summary of the method: as §1
# Homo sapiens [8] = assay: Hepatotoxicity in patients assessed as three times increase in upper limit of normal bilirubin level at 200 mg, po bid for 72 days; format: toxicity, organism-based; conditions: in vivo, 1728 h; summary of the method: as §1
# Homo sapiens [9] = assay: Hepatotoxicity in patient assessed as three times increase in upper limit of normal AST level at 200 mg, po bid for 72 days; format: toxicity, organism-based; conditions: in vivo, 1728 h; summary of the method: as §1
# Homo sapiens [10] = assay: Hepatotoxicity in patient assessed as five times increase in baseline AST level at 297.3 mg, po bid for 76.1 days; format: toxicity, organism-based; conditions: in vivo, 1826.4 h; summary of the method: as §1
# Homo sapiens [11] = assay: Hepatotoxicity in patient assessed as three times increase in upper limit of normal ALT level at 297.3 mg, po bid for 76.1 days; format: toxicity, organism-based; conditions: in vivo, 1826.4 h; summary of the method: as §1
# Homo sapiens [12] = assay: Hepatotoxicity in patient assessed as five times increase in baseline ALT level at 297.3 mg, po bid for 76.1 days; format: toxicity, organism-based; conditions: in vivo, 1826.4 h; summary of the method: as §1
# Homo sapiens [13] = assay: Toxicity in patient assessed as visual disturbance at 297.3 mg, po bid for 76.1 days; format: organism-based; conditions: in vivo, 1826.4 h
# Summary of the method: (§3)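 Retrospective chart review of the same cohort: adults on ≥7 days of oral voriconazole treatment, either fixed 200 mg twice daily (n = 25) or weight-based dosing (n = 84). Visual disturbances were taken from the medical records as a secondary adverse-event endpoint and given as number (%) of patients per group.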
# Homo sapiens [14] = assay: Toxicity in patients assessed as adverse event at 200 mg, po bid for 72 days; format: organism-based; conditions: in vivo, 1728 h; summary of the method: as §2
# Homo sapiens [15] = assay: Hepatotoxicity in patient assessed as five times increase in baseline […] level at 297.3 mg, po bid for 76.1 days; format: toxicity, organism-based; conditions: in vivo, 1826.4 h; summary of the method: as §1
# Homo sapiens [16] = assay: Hepatotoxicity in patient assessed as five times increase in baseline ALT level at 200 mg, po bid for 72 days; format: toxicity, organism-based; conditions: in vivo, 1728 h; summary of the method: as §1
# Homo sapiens [17] = assay: Toxicity in patient assessed as visual disturbance at 200 mg, po bid for 72 days; format: organism-based; conditions: in vivo, 1728 h; summary of the method: as §3
# Homo sapiens [18] = assay: Hepatotoxicity in patient assessed as three times increase in upper limit of normal ALT level at 200 mg, po bid for 72 days; format: toxicity, organism-based; conditions: in vivo, 1728 h; summary of the method: as §1
# Homo sapiens [19] = assay: Hepatotoxicity in patient assessed as five times increase in baseline ALP level at 200 mg, po bid for 72 days; format: toxicity, organism-based; conditions: in vivo, 1728 h; summary of the method: as §1
# Homo sapiens [20] = assay: Hepatotoxicity in patient assessed as three times increase in upper limit of normal AST level at 297.3 mg, po bid for 76.1 days; format: toxicity, organism-based; conditions: in vivo, 1826.4 h; summary of the method: as §1
smiles,measurement,setting,value
C[C@@H](c1ncncc1F)[C@](O)(Cn1cncn1)c1ccc(F)cc1F [VORICONAZOLE],Activity,Homo sapiens [1],12%
same,Activity,Homo sapiens [2],16.9%
same,Activity,Homo sapiens [3],11.9%
same,Activity,Homo sapiens [4],12%
same,Activity,Homo sapiens [5],6%
same,Activity,Homo sapiens [6],3.6%
same,Activity,Homo sapiens [7],32%
same,Activity,Homo sapiens [8],16%
same,Activity,Homo sapiens [9],16%
same,Activity,Homo sapiens [10],15.5%
same,Activity,Homo sapiens [11],15.5%
same,Activity,Homo sapiens [12],13.1%
same,Activity,Homo sapiens [13],3.6%
same,Activity,Homo sapiens [14],0%
same,Activity,Homo sapiens [15],3.6%
same,Activity,Homo sapiens [16],24%
same,Activity,Homo sapiens [17],4%
same,Activity,Homo sapiens [18],12%
same,Activity,Homo sapiens [19],4%
same,Activity,Homo sapiens [20],20.2%
